Calls of active or inactive are those of the source. The calls are words filed in the database; no cut-off is given here.
Assays:
[1] = molecular target: T1, Epidermal growth factor receptor (Homo sapiens, UniProt P00533); assay: Inhibition of EGFR using GST-Crk as substrate assessed as phosphorylated Crk level after 20 mins by SDS-PAGE analysis
In short: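 Kinase mix was incubated with inhibitor at 0, 0.5, 2.5, 12.5 and 62.5 nM on ice for 10 min, then at 30 °C for 20 min. The reaction was quenched with SDS sample buffer at 100 °C for 4 min. Proteins were run on 10% SDS–PAGE and the dried gel was quantified by phosphorimager.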

[2] = molecular target: T1, Epidermal growth factor receptor; assay: Inhibition of EGFR-mediated intracellular tyrosine phosphorylation in EGF-stimulated human A431 cells after 2.5 hrs by SDS-PAGE analysis; format: cell-based, A-431
In short: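 A431 cells were grown 2 days in DMEM with 10% FCS at 37 °C, 5% CO₂, then serum-starved 18 h. Inhibitor was added at 0, 10, 50, 250 and 1000 nM for 2.5 h at 37 °C. Cells were stimulated with 100 ng/ml EGF for 5 min and lysed in SDS buffer with 1 mM vanadate. Lysates were run on 10% SDS–PAGE, immunoblotted with anti-phosphotyrosine (pY99, 4G10), detected by ECL, and quantified by densitometry.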

[3] = molecular target: Tyrosine-protein kinase ABL1 (Homo sapiens) (UniProt P00519); assay: Inhibition of Abl at >[…] nM
Tyrosine-protein kinase ABL1 (Homo sapiens), sequence (P00519 whole entry): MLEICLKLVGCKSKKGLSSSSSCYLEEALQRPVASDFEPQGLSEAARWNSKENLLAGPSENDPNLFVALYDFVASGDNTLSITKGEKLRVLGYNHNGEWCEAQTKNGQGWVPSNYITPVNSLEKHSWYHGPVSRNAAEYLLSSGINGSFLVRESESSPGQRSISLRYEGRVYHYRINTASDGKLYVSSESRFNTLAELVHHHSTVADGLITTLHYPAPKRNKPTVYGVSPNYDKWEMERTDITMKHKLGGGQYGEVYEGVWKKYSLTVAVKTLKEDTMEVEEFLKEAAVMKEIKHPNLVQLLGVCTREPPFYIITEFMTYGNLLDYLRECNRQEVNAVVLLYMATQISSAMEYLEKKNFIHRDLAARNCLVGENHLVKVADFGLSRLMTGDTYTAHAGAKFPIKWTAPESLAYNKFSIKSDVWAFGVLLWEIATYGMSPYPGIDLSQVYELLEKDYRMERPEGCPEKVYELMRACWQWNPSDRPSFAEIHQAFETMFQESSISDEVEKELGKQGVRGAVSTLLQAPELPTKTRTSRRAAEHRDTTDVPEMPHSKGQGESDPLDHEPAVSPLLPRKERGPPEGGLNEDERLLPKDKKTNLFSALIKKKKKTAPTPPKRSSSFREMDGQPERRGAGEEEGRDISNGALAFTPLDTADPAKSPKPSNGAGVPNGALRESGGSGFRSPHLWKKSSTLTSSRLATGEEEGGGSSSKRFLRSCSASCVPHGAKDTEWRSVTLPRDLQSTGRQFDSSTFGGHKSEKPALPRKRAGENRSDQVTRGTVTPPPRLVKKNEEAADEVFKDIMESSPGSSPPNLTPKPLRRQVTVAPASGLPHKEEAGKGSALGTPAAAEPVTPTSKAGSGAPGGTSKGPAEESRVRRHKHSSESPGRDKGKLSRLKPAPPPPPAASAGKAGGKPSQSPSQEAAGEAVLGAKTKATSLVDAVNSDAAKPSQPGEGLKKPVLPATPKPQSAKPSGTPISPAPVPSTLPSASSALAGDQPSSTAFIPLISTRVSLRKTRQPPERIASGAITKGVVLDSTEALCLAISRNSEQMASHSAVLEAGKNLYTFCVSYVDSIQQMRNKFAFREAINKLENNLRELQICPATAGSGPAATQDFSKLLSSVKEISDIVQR

[4] = molecular target: Tyrosine-protein kinase ABL2 (Homo sapiens) (UniProt P42684); assay: Inhibition of Arg at >[…] nM
Tyrosine-protein kinase ABL2 (Homo sapiens), sequence (P42684 whole entry): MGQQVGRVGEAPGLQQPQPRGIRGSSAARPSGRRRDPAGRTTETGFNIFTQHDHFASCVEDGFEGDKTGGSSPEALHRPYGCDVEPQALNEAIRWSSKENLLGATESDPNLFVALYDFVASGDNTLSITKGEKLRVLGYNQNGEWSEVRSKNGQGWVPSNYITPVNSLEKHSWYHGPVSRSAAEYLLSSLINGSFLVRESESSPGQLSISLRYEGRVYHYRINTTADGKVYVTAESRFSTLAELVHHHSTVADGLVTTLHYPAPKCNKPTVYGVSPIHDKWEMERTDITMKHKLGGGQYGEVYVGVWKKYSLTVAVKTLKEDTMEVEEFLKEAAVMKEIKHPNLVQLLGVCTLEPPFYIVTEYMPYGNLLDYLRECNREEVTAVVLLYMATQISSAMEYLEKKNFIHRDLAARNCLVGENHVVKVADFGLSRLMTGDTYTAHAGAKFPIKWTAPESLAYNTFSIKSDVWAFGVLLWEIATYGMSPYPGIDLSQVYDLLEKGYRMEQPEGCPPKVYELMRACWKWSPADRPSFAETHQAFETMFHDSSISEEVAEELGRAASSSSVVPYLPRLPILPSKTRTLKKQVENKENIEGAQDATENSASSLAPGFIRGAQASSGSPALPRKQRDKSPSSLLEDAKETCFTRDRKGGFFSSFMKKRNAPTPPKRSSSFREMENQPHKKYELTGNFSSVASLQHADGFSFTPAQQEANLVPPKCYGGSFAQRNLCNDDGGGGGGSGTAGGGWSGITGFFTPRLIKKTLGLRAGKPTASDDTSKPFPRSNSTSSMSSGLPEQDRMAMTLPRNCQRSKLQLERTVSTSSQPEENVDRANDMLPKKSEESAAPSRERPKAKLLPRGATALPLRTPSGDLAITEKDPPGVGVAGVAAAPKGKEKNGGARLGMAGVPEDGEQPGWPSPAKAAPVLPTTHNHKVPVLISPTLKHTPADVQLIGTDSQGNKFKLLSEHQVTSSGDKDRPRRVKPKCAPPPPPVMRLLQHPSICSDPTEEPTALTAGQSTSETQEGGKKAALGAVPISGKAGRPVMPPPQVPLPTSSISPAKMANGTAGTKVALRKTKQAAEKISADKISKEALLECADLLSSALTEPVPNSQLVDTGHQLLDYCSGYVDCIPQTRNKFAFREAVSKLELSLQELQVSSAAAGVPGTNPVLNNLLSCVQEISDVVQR

[5] = molecular target: Proto-oncogene tyrosine-protein kinase Src (Homo sapiens) (UniProt P12931); assay: Inhibition of c-Src at >1000 nM
Proto-oncogene tyrosine-protein kinase Src (Homo sapiens), sequence (P12931 2-536 limits assumed): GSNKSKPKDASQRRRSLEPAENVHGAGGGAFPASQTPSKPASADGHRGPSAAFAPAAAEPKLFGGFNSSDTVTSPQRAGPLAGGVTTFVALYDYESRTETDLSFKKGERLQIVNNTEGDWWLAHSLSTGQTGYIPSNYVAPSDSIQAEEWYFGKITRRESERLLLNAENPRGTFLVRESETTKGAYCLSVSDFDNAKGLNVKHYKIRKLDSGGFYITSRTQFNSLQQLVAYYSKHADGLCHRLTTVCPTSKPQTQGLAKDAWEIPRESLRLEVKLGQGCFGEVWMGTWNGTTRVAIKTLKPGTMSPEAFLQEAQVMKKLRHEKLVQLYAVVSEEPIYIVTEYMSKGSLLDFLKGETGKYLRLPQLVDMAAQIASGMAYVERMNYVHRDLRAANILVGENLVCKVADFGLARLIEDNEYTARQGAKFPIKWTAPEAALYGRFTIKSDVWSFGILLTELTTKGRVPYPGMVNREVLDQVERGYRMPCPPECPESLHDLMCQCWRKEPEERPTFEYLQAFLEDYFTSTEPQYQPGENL

[6] = Oral bioavailability in rat at 35 mg/kg; format: ADME, organism-based; details: in vivo
In short: (§1)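 Rats given a single oral dose (35 mg/kg) and a separate single intravenous dose (35 mg/kg). Pharmacokinetic parameters were derived from these two dosings.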

[7] = Cmax in rat at 35 mg/kg, po; format: ADME, organism-based; set-up: dose 35 mg/kg, route oral; details: in vivo; in short: as §1
Rattus norvegicus = assay: AUC in rat at 35 mg/kg, po; format: ADME, organism-based, Plasma; set-up: dose 35 mg/kg, route oral; details: in vivo; in short: as §1
[8] = Half life in rat at 35 mg/kg, po; format: ADME, organism-based; set-up: dose 35 mg/kg, route oral; details: in vivo; in short: as §1
[9] = Clearance in rat at 35 mg/kg, iv and 35 mg/kg, po; format: ADME, organism-based; details: in vivo; in short: as §1
[10] = Volume of distribution at steady state in rat at 35 mg/kg, iv and 35 mg/kg, po; format: ADME, organism-based; details: in vivo, read-out: Vdss; in short: as §1
[11] = Mean residence time in rat at 35 mg/kg, iv and 35 mg/kg, po; format: ADME, organism-based; details: in vivo; in short: as §1
A-431 = assay: Antitumor activity against human A431 cells xenografted in mouse assessed as inhibition of tumor growth administered as po qd; format: functional, organism-based
In short: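 Mice carried A431 xenografts. At a tumor volume of about 20 mm³ they were randomized, n = 10/group. Dosing was oral, once daily, at 30, 60 and 120 mg/kg in 0.5% CMC-Na vehicle, for 18–30 days. The positive control was Taxol 30 mg/kg ip once weekly. Tumor size was followed.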

T1 sequence (P00533 whole entry): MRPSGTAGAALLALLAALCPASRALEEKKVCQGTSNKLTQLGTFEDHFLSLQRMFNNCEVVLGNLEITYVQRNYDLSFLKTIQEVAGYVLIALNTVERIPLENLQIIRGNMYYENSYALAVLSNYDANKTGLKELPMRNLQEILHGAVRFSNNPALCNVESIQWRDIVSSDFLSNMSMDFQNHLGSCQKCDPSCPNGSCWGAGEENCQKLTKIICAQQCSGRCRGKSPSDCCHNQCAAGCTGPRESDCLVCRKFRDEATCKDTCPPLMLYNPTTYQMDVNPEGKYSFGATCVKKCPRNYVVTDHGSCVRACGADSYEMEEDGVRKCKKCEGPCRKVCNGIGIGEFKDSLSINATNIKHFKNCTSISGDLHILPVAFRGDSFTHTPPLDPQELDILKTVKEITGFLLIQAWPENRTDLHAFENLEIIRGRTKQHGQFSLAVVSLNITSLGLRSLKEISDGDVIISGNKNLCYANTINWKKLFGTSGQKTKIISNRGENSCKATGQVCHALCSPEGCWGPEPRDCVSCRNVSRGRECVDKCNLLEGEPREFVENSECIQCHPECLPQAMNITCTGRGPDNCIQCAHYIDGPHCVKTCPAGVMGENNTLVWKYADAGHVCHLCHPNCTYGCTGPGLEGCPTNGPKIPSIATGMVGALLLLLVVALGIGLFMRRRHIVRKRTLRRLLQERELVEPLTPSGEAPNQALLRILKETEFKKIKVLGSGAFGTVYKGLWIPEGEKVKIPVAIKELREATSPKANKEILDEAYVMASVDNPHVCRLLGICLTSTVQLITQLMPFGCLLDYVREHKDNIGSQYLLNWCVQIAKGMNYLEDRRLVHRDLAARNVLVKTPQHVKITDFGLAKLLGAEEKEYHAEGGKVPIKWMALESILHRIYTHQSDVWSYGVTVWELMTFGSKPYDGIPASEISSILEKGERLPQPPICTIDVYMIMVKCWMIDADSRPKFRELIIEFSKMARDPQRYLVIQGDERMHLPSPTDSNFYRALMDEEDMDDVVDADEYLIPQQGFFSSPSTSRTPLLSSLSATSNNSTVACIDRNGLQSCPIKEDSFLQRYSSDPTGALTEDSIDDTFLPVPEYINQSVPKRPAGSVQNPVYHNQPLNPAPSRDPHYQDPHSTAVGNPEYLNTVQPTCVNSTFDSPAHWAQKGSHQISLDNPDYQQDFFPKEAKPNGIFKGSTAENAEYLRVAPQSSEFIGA

## Fc1ccc(Nc2ncnc3cc4c(cc23)OCCOCCOCCO4)cc1Cl
[1]
  IC50: 2 nM
[2]
  IC50: 45 nM

## Brc1cccc(Nc2ncnc3cc4c(cc23)OCCCO4)c1
[1]
  IC50: 85 nM

## Clc1cccc(Nc2ncnc3cc4c(cc23)OCCOCCOCCO4)c1
[1]
  IC50: 2 nM
[2]
  IC50: 55 nM

## Brc1cccc(Nc2ncnc3cc4c(cc23)OCCSCCO4)c1
[1]
  IC50: 7 nM
[2]
  IC50: > 1000 nM

## Brc1cccc(Nc2ncnc3cc4c(cc23)OCCOCOCOCCO4)c1
[1]
  IC50: 5 nM
[2]
  IC50: 50 nM

## C#Cc1cccc(Nc2ncnc3cc4c(cc23)OCCOCCOCCO4)c1 [ICOTINIB]
[1]
  IC50: 2 nM
[2]
  IC50: 45 nM
[3]
  inhibition: inactive
[4]
  inhibition: inactive
[5]
  inhibition: inactive
[6]
  bioavailability: 52%
[7]
  Cmax: 6120 ng/mL
Rattus norvegicus
  AUC: 49.4 µg/mL
[8]
  half-life: 2.8 h
[9]
  clearance: 21 mL/min/kg
[10]
  Vd: 3.9 L/kg
[11]
  MRT: 6.9 h
A-431
  inhibition: Dose-dependent effect

## Brc1cccc(Nc2ncnc3cc4c(cc23)OCCOCCO4)c1
[1]
  IC50: 55 nM

## Brc1cccc(Nc2ncnc3cc4c(cc23)Oc2ccccc2O4)c1
[1]
  IC50: 120 nM

## Cc1ccc(S(=O)(=O)N2CCOc3cc4ncnc(Nc5cccc(Br)c5)c4cc3OCC2)cc1
[1]
  IC50: 150 nM

## Brc1cccc(Nc2ncnc3cc4c(cc23)OCCCSCCCO4)c1
[1]
  IC50: 8 nM
[2]
  IC50: > 1000 nM

## Brc1cccc(Nc2ncnc3cc4c(cc23)OCCOCCOCCO4)c1
[1]
  IC50: 5 nM
[2]
  IC50: 50 nM
